This sample holds only a part of the variants without activity.
B1: tRNA (parent)
chain: GUUCCGUUGGCGUAAUGGUAACGCGUCUCCCUCCUAAGGAGAAGACUGCGGGUUCGAGUCCCGUACGGAACG

Variants of: B1
Assay: yeast fitness relative to wild type (ratio to wild type); higher = fitter; tRNA-Arg(CCU), competitive growth, 37 C, YPD
In short: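 Variants of the tRNA-Arg(CCU) gene, chemically synthesised with a 3% per-site mutation rate at 69 sites, were placed at the native genomic locus in Saccharomyces cerevisiae. The pooled strains were competed in YPD at 37°C for 24 hours in six parallel replicates. Gene amplicons from the start population and from each end population were read by 100-nucleotide paired-end sequencing. Darwinian fitness relative to wild type came from changes in genotype frequencies; genotypes needed ≥ 100 starting reads, and estimates < 0.5 were set to 0.5.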

Variant | yeast fitness
U3A A45G G67C | 0.628
U3A A20C U32A A65U | ≤ 0.5
U3A A15C U47C | ≤ 0.5
U3A A15C U16C C66U | ≤ 0.5
U3A A14G G58C | 0.753
U3A A14G C24G C29A G50C A57C | ≤ 0.5
U3A A37C A43C | ≤ 0.5
U3A C4U C29G | ≤ 0.5
U3A A37G A42G G50A C55U U64C | ≤ 0.5
U2G U28G A45C G63C | ≤ 0.5
U3A A20G A36C G51C | ≤ 0.5
U3A A40G A57C A69C | ≤ 0.5
U3A A20C U32A C62U G63A | 0.572
U3A A15G U19A G41A | ≤ 0.5
U3A C4A U16A C30G U53C C66A | ≤ 0.5
U3A C4U A70G | 0.59
U3A C4U U7A C24U | ≤ 0.5
U3A C4A A20C C29A C66U | ≤ 0.5
U3A A37U C66A | ≤ 0.5
U2G U35C | 0.72
U3A A20U C49U | 0.531

Variant | yeast fitness
U3A A57C | 0.714
U3A A21C G25U A43C | ≤ 0.5
U3A C4A A20C C29A | ≤ 0.5
U3A C4U G44C | 0.638
U3A C4A U16G G58C | ≤ 0.5
U3A C5A C29A G68A | ≤ 0.5
U3A A21G G23C A36U C60A | ≤ 0.5
U3A A15U G23C C27U G52A | 0.64
U3A C4U A43G | 0.579
U3A A37U G38C | ≤ 0.5
U3A A21C C24G C62U | 0.526
U2G U32C | 0.867
U2G U32G | 0.68
U2G U26G | 0.693
U2G U54C C62G A70U | ≤ 0.5
U3A A21C C24G C62G A70G | ≤ 0.5
U3A C4U C11U G48C | 0.532
U3A A70C | 0.988
U3A A70U | 0.86
U3A A37C A45C | 0.6
U3A A14G A15U A36U G39C A40U C49U C55A | 0.612

Variant | yeast fitness
U3A A36G C66U | 0.666
U3A A36G G56A A65C A69C | ≤ 0.5
U3A C4U U7A C24U A42U G58A C62U G63A | ≤ 0.5
U3A A20U C29G C49G G63C | ≤ 0.5
U3A A14U C62U | 0.79
U3A A43C C46A G48C | 0.57
U3A A21G U28A A42C A57G C66A | 0.733
U3A A21U C49A | ≤ 0.5
U3A A20U | 0.834
U3A A20G | 1
U3A A40U G56A | ≤ 0.5
U3A A37G G41A | ≤ 0.5
U3A A14C A37C | ≤ 0.5
U3A A36G | 0.868
U3A C4U G25C G48A | ≤ 0.5
U3A A21C C49G | ≤ 0.5
U3A C4G U8A G50A A57C A70U | 0.548
U3A A42C | 0.72
U3A A42G | 0.73
U3A A42C C61A | ≤ 0.5
U3A A36G A70C | 0.991

Variant | yeast fitness
U3A A21G C46A | 0.695
U3A A15U C34U G48A C60U | ≤ 0.5
U3A C4U G10C C33G G52C | ≤ 0.5
U3A A14G G23C A70C | 0.573
U3A A40U A70G | 0.597
U3A A21U A65U | ≤ 0.5
U3A A43U C49U | 0.69
U3A C4A U8C C30U A45C G52C | ≤ 0.5
U3A A14C C34A G52A A70G | 0.673
U2G U64C | 0.841
U3A A20C A21G C61A | 0.514
U3A A69C | 0.919
U3A A20G C24U C55G C61U | ≤ 0.5
U3A A15C C66U | 0.659
U3A C4U A37G A40U | ≤ 0.5
U3A A21C A36U | ≤ 0.5
U3A A14U A37G A57C | ≤ 0.5
U3A A37U | 0.754
U3A A37G | 0.887
U3A A37C | 0.796
U3A A21G A45G A69C | 0.726

From the RNAGym collection of RNA variant scans (doi:10.1126/science.aae0568)
